Laboratory results published in ChEMBL document CHEMBL1152244, “Proteochemometrics analysis of substrate interactions with dengue virus NS3 proteases” (Bioorg Med Chem, 2008).
Non-standard residues stand in square brackets, D forms with d. Residues, ends and D or L forms follow the SMILES beside them. Tyr(3-NO2) = N[C@@H](Cc1ccc(O)c([N+](=O)[O-])c1)C(=O)O; 2Abz = Nc1ccccc1C(=O)O

Experiments:
[1] = tested on: dengue virus type 4; assay: Activity of dengue virus 4 recombinant NS3 protease expressed in Escherichia coli C41(DE3) by fluorogenic assay
In short: (§1)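 NS2B(H)-NS3pro from inclusion bodies, Ni-chelate and gel filtration purified under 8 M urea, refolded by dialysis. Internally quenched Abz–RRRR-XXXX–nY–NH2 peptides, 1–100 µM (12 points), enzyme 150–200 nM, 50 mM Tris–HCl pH 9.0, 20% glycerol, 37 °C. Cleavage read as fluorescence, ex 320/em 420 nm. Initial rates fitted to give Km and kcat, averaged over ≥3 independent measurements.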

[2] = tested on: dengue virus type 2; assay: Activity of dengue virus 2 recombinant NS3 protease expressed in Escherichia coli C41(DE3) by fluorogenic assay; in short: as §1
[3] = tested on: dengue virus type 1; assay: Activity of dengue virus 1 recombinant NS3 protease expressed in Escherichia coli C41(DE3) by fluorogenic assay; in short: as §1
[4] = tested on: dengue virus type 3; assay: Activity of dengue virus 3 recombinant NS3 protease expressed in Escherichia coli C41(DE3) by fluorogenic assay; in short: as §1

Structure (SMILES)	Km [1]	kcat [1]	Km [2]	kcat [2]	Km [3]	kcat [3]	Km [4]	kcat [4]
NC(=O)[C@H](Cc1ccc(O)c([N+](=O)[O-])c1)NC(=O)[C@H](CS)NC(=O)[C@@H]1CCCN1C(=O)[C@H](CC(=O)O)NC(=O)CNC(=O)c1ccccc1N (H-[2Abz]GDPC[Tyr(3-NO2)]-NH2)	11.5 µM	0.021 s⁻¹	13.2 µM	0.003 s⁻¹	31.9 µM	0.0202 s⁻¹	41.5 µM	0.007 s⁻¹
C[C@@H](O)[C@H](NC(=O)[C@H](Cc1c[nH]c2ccccc12)NC(=O)[C@H](CC(N)=O)NC(=O)c1ccccc1N)C(=O)N[C@@H](CC(N)=O)C(=O)N[C@@H](Cc1ccc(O)c([N+](=O)[O-])c1)C(N)=O (H-[2Abz]NWTN[Tyr(3-NO2)]-NH2)	10.4 µM	0.0378 s⁻¹	6.02 µM	0.005 s⁻¹	13.7 µM	0.0145 s⁻¹	9.37 µM	0.0065 s⁻¹
CC(C)[C@H](NC(=O)[C@H](C)NC(=O)[C@H](C)NC(=O)c1ccccc1N)C(=O)N[C@@H](CC(=O)O)C(=O)N[C@@H](Cc1ccc(O)c([N+](=O)[O-])c1)C(N)=O (H-[2Abz]AAVD[Tyr(3-NO2)]-NH2)	36.9 µM	0.113 s⁻¹	18.3 µM	0.0125 s⁻¹	31.4 µM	0.0352 s⁻¹	21.2 µM	0.0153 s⁻¹
C[C@@H](O)[C@H](NC(=O)[C@H](CO)NC(=O)[C@H](CC(=O)O)NC(=O)c1ccccc1N)C(=O)N[C@@H](CS)C(=O)N[C@@H](Cc1ccc(O)c([N+](=O)[O-])c1)C(N)=O (H-[2Abz]DSTC[Tyr(3-NO2)]-NH2)	23.1 µM	0.014 s⁻¹	12.8 µM	0.00117 s⁻¹	15.2 µM	0.00767 s⁻¹	11.1 µM	0.00333 s⁻¹
CC(C)C[C@H](NC(=O)[C@@H](NC(=O)CNC(=O)[C@H](C)NC(=O)c1ccccc1N)C(C)C)C(=O)N[C@@H](Cc1ccc(O)c([N+](=O)[O-])c1)C(N)=O (H-[2Abz]AGVL[Tyr(3-NO2)]-NH2)	10.8 µM	0.0553 s⁻¹	2.19 µM	0.00567 s⁻¹	23.9 µM	0.06 s⁻¹	10.6 µM	0.0105 s⁻¹
C[C@H](NC(=O)c1ccccc1N)C(=O)N[C@@H](CC(N)=O)C(=O)NCC(=O)N[C@@H](Cc1cnc[nH]1)C(=O)N[C@@H](Cc1ccc(O)c([N+](=O)[O-])c1)C(N)=O (H-[2Abz]ANGH[Tyr(3-NO2)]-NH2)	10.8 µM	0.0595 s⁻¹	7.02 µM	0.0015 s⁻¹	22.3 µM	0.031 s⁻¹	31.4 µM	0.0102 s⁻¹
CSCC[C@H](NC(=O)[C@H](C)NC(=O)[C@H](C)NC(=O)[C@H](CO)NC(=O)c1ccccc1N)C(=O)N[C@@H](Cc1ccc(O)c([N+](=O)[O-])c1)C(N)=O (H-[2Abz]SAAM[Tyr(3-NO2)]-NH2)	14.3 µM	0.219 s⁻¹	3.33 µM	0.026 s⁻¹	16.3 µM	0.153 s⁻¹	13.8 µM	0.03 s⁻¹
NC(=O)[C@H](Cc1ccc(O)c([N+](=O)[O-])c1)NC(=O)[C@@H]1CCCN1C(=O)[C@@H]1CCCN1C(=O)CNC(=O)c1ccccc1N (H-[2Abz]GPP[Tyr(3-NO2)]-NH2)	8.15 µM	0.022 s⁻¹	5.15 µM	0.00283 s⁻¹	16.9 µM	0.02 s⁻¹	18.7 µM	0.00733 s⁻¹
NC(=O)C[C@H](NC(=O)CNC(=O)[C@H](Cc1cnc[nH]1)NC(=O)[C@H](Cc1cnc[nH]1)NC(=O)c1ccccc1N)C(=O)N[C@@H](Cc1ccc(O)c([N+](=O)[O-])c1)C(N)=O (H-[2Abz]HHGN[Tyr(3-NO2)]-NH2)	7.06 µM	0.0192 s⁻¹	4.34 µM	0.00133 s⁻¹	9.1 µM	0.004 s⁻¹	10.1 µM	0.00183 s⁻¹
NC(=O)[C@H](Cc1ccc(O)c([N+](=O)[O-])c1)NC(=O)[C@H](Cc1cnc[nH]1)NC(=O)[C@H](CS)NC(=O)CNC(=O)[C@H](CC(=O)O)NC(=O)c1ccccc1N (H-[2Abz]DGCH[Tyr(3-NO2)]-NH2)	9.05 µM	0.00783 s⁻¹	7.02 µM	0.0015 s⁻¹	22.9 µM	0.0128 s⁻¹	20.8 µM	0.00283 s⁻¹
CC(C)[C@H](NC(=O)[C@@H](NC(=O)CNC(=O)c1ccccc1N)[C@@H](C)O)C(=O)N[C@@H](CC(N)=O)C(=O)N[C@@H](Cc1ccc(O)c([N+](=O)[O-])c1)C(N)=O (H-[2Abz]GTVN[Tyr(3-NO2)]-NH2)	11.8 µM	0.0735 s⁻¹	6.5 µM	0.0055 s⁻¹	10.5 µM	0.0193 s⁻¹	12.6 µM	0.00967 s⁻¹
CSCC[C@H](NC(=O)CNC(=O)[C@H](C)NC(=O)[C@H](CO)NC(=O)c1ccccc1N)C(=O)N[C@@H](Cc1ccc(O)c([N+](=O)[O-])c1)C(N)=O (H-[2Abz]SAGM[Tyr(3-NO2)]-NH2)	22.7 µM	0.282 s⁻¹	3.44 µM	0.031 s⁻¹	25.5 µM	0.166 s⁻¹	24.9 µM	0.0557 s⁻¹
C[C@H](NC(=O)[C@H](CC(N)=O)NC(=O)c1ccccc1N)C(=O)N[C@@H](CS)C(=O)N[C@@H](CS)C(=O)N[C@@H](Cc1ccc(O)c([N+](=O)[O-])c1)C(N)=O (H-[2Abz]NACC[Tyr(3-NO2)]-NH2)	3.03 µM	0.0372 s⁻¹	3.21 µM	0.00467 s⁻¹	8.81 µM	0.0138 s⁻¹	13 µM	0.0102 s⁻¹
C[C@H](NC(=O)[C@H](CO)NC(=O)c1ccccc1N)C(=O)NCC(=O)N[C@@H](Cc1ccc(O)c([N+](=O)[O-])c1)C(N)=O (H-[2Abz]SAG[Tyr(3-NO2)]-NH2)	15.2 µM	0.461 s⁻¹	3.61 µM	0.0423 s⁻¹	28.4 µM	0.282 s⁻¹	20.9 µM	0.0685 s⁻¹
C[C@H](NC(=O)c1ccccc1N)C(=O)N1CCC[C@H]1C(=O)N[C@@H](CS)C(=O)N[C@@H](CC(N)=O)C(=O)N[C@@H](Cc1ccc(O)c([N+](=O)[O-])c1)C(N)=O (H-[2Abz]APCN[Tyr(3-NO2)]-NH2)	4.94 µM	0.0477 s⁻¹	5.41 µM	0.004 s⁻¹	11.4 µM	0.0397 s⁻¹	3.87 µM	0.0112 s⁻¹
CSCC[C@H](NC(=O)CNC(=O)[C@H](C)NC(=O)[C@H](C)NC(=O)c1ccccc1N)C(=O)N[C@@H](Cc1ccc(O)c([N+](=O)[O-])c1)C(N)=O (H-[2Abz]AAGM[Tyr(3-NO2)]-NH2)	8.22 µM	0.0852 s⁻¹	2.46 µM	0.00917 s⁻¹	17.9 µM	0.0818 s⁻¹	12.1 µM	0.012 s⁻¹
NC(=O)[C@H](Cc1ccc(O)c([N+](=O)[O-])c1)NC(=O)[C@H](Cc1cnc[nH]1)NC(=O)[C@@H]1CCCN1C(=O)[C@H](CO)NC(=O)[C@H](Cc1cnc[nH]1)NC(=O)c1ccccc1N (H-[2Abz]HSPH[Tyr(3-NO2)]-NH2)	7.25 µM	0.00417 s⁻¹	5.77 µM	0.00117 s⁻¹	16.7 µM	0.00633 s⁻¹	19.6 µM	0.000833 s⁻¹
C[C@H](NC(=O)c1ccccc1N)C(=O)NCC(=O)N1CCC[C@H]1C(=O)N[C@@H](CC(N)=O)C(=O)N[C@@H](Cc1ccc(O)c([N+](=O)[O-])c1)C(N)=O (H-[2Abz]AGPN[Tyr(3-NO2)]-NH2)	19.2 µM	0.0745 s⁻¹	4.18 µM	0.00683 s⁻¹	12.6 µM	0.0257 s⁻¹	10.8 µM	0.0103 s⁻¹
